The source made the active and inactive calls. The rule behind the calls is not given here.
Columns and labels:
[1] = target: Serine/threonine-protein kinase PLK1 (Homo sapiens) (UniProt P53350); test: Inhibition of PLK1 (unknown origin) at 1000 nM in the presence of ATP by Kinome scan method relative to control
[2] = target: Tyrosine-protein kinase JAK2 (Homo sapiens) (UniProt O60674); test: Inhibition of JAK2 (unknown origin) at 1000 nM in the presence of ATP by Kinome scan method relative to control
[3] = target: Dual specificity mitogen-activated protein kinase kinase 1 (Homo sapiens) (UniProt Q02750); test: Inhibition of MAP2K1 (unknown origin) at 1000 nM in the presence of ATP by Kinome scan method relative to control
[4] = target: Serine/threonine-protein kinase Chk2 (Homo sapiens) (UniProt O96017); test: Inhibition of CHEK2 (unknown origin) at 100 nM in the presence of ATP by Kinome scan method relative to control
Serine/threonine-protein kinase Chk2 (Homo sapiens), sequence (O96017 whole entry): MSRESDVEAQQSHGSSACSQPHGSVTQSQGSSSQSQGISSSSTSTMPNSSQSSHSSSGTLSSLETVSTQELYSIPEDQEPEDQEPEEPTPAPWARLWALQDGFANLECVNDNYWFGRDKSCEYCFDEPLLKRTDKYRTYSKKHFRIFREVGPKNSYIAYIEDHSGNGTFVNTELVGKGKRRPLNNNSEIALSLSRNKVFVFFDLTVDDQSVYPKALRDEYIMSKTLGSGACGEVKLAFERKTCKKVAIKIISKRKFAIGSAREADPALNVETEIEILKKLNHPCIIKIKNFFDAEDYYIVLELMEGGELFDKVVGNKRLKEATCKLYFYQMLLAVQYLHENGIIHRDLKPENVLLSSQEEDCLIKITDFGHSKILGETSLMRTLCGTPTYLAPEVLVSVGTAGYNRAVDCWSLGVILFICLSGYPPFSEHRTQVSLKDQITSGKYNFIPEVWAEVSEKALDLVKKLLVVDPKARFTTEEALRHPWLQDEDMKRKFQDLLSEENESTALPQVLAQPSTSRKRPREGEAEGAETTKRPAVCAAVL

[5] = target: Dual specificity tyrosine-phosphorylation-regulated kinase 1B (Homo sapiens, UniProt Q9Y463); test: Inhibition of DYRK1B (unknown origin) at 123 nM in the presence of ATP by Kinome scan method relative to control; conditions: time > 6.0 hrs
[6] = target: Mast/stem cell growth factor receptor Kit (Homo sapiens) (UniProt P10721); test: Inhibition of KIT (unknown origin) at 100 nM in the presence of ATP by Kinome scan method relative to control
Mast/stem cell growth factor receptor Kit (Homo sapiens), sequence (P10721 whole entry): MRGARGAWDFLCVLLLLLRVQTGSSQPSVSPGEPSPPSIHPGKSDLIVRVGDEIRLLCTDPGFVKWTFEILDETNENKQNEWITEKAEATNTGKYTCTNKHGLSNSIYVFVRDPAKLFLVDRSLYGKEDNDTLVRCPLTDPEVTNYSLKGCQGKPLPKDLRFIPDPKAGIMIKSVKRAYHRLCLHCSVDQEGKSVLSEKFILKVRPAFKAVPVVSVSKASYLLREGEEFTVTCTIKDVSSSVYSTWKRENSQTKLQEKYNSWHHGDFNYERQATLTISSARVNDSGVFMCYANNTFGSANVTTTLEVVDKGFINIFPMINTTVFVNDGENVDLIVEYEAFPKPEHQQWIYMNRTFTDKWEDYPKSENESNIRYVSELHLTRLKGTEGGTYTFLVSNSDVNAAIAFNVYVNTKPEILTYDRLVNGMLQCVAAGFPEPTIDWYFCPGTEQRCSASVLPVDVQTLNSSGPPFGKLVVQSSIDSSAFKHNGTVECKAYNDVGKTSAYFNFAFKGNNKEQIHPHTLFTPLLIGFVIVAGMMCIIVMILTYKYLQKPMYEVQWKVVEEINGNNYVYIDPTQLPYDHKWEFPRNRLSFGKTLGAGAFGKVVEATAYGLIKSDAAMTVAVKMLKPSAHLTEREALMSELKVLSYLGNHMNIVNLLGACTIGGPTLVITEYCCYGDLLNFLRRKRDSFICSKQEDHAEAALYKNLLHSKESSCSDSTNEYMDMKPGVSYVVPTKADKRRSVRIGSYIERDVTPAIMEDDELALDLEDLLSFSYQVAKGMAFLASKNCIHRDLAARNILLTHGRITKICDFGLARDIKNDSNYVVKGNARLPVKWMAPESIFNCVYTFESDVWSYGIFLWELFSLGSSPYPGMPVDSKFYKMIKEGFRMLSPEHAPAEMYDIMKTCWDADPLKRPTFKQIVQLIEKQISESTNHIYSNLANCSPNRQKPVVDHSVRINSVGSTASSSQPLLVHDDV

[7] = Stability of compound in tissue culture medium assessed as remaining parent compound at 5.38 uM incubated for 24 hrs; assay type: physicochemical; conditions: read-out: Stability
[8] = target: Death-associated protein kinase 1 (Homo sapiens) (UniProt P53355); test: Inhibition of DAPK1 (unknown origin) at 1000 nM in the presence of ATP by Kinome scan method relative to control
Death-associated protein kinase 1 (Homo sapiens), sequence (P53355 whole entry, looked up): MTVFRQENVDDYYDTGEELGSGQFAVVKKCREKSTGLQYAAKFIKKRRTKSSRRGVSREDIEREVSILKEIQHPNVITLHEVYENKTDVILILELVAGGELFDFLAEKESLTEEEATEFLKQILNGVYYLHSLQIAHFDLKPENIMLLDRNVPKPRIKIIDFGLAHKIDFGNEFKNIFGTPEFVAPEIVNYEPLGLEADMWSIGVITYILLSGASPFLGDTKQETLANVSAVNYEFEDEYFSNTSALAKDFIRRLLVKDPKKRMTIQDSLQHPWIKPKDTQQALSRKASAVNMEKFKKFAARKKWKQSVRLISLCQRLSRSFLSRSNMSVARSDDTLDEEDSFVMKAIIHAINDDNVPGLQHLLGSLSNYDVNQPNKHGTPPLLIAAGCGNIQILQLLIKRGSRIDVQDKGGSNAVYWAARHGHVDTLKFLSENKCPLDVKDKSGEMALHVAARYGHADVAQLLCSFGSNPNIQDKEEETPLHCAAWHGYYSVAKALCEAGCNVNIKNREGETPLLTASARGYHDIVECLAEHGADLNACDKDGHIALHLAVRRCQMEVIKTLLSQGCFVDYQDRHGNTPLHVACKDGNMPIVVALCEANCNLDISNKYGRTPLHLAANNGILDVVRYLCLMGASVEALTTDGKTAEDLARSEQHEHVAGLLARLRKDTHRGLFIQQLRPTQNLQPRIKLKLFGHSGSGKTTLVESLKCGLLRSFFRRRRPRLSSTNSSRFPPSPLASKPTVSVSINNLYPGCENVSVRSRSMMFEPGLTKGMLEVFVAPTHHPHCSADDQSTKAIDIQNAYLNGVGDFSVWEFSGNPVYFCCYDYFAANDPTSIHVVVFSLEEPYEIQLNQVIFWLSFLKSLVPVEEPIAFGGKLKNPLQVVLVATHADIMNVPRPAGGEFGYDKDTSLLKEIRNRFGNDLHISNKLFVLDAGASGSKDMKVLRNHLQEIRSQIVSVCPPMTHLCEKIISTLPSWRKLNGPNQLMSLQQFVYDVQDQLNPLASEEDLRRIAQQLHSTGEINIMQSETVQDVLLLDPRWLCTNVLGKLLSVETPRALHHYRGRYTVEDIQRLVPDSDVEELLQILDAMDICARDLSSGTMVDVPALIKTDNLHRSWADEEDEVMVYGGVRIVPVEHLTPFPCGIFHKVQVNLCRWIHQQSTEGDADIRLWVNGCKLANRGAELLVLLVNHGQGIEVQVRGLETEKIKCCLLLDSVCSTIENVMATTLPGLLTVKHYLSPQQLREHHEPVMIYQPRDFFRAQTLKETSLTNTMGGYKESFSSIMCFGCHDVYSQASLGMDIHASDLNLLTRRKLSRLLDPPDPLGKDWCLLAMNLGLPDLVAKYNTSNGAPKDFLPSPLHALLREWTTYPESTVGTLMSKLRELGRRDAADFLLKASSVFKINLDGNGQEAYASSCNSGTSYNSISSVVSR

[9] = target: Serine/threonine-protein kinase mTOR (Homo sapiens) (UniProt P42345); test: Inhibition of FRAP1 (unknown origin) at 100 nM in the presence of ATP by Kinome scan method relative to control
[10] = target: Dual specificity protein kinase CLK1 (Homo sapiens) (UniProt P49759); test: Inhibition of CLK (unknown origin) in human 184-hTERT cells assessed as induction in alternative splicing effect in S6K canonical isoform incubated for 6 hrs by RT-PCR analysis; assay type: cell-based; conditions: dose 0.2-5 µM
Dual specificity protein kinase CLK1 (Homo sapiens), sequence (P49759 whole entry, looked up, canonical isoform): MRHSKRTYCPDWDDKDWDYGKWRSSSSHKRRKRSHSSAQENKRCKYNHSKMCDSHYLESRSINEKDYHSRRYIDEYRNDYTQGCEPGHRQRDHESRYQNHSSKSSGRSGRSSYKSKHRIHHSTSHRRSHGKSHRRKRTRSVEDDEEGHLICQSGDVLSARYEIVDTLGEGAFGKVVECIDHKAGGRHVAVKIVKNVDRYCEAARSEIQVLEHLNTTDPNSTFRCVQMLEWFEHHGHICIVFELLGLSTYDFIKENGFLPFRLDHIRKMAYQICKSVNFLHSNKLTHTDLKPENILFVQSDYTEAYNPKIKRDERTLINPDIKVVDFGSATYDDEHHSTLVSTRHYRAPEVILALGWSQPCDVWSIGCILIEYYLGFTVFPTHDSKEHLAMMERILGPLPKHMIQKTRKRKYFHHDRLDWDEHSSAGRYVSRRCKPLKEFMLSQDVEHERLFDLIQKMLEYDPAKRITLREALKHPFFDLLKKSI
How it was run: (§1)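 Cells exposed to graded T3 concentrations for 6 h (chosen to avoid cytotoxicity), with a DMSO vehicle control. Total RNA was reverse-transcribed with oligo-dT primers. Targeted splice or conjoined-gene products were quantified by real-time qPCR or by targeted next-generation sequencing. Conjoined-gene isoform expression was normalized to a sequenced housekeeping gene.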

[11] = target: Homeodomain-interacting protein kinase 2 (Homo sapiens) (UniProt Q9H2X6); test: Inhibition of HIPK2 (unknown origin) at 1000 nM in the presence of ATP by Kinome scan method relative to control
HCT-116 [12] = test: Induction of cell cycle arrest in human HCT-116 cells assessed as G2/M phase at 0.5 uM incubated for 6 hrs by flow cytometry analysis (Rvb=25.8%); assay type: functional
[13] = target: RAC-alpha serine/threonine-protein kinase (Homo sapiens) (UniProt P31749); test: Inhibition of AKT1 (unknown origin) at 100 nM in the presence of ATP by Kinome scan method relative to control
[14] = target: Dual specificity protein kinase CLK2 (Homo sapiens, UniProt P49760); test: Inhibition of N-terminal FLAG-tagged human CLK2 at 1110 nM in the presence of ATP by Kinome scan method relative to control
Dual specificity protein kinase CLK2, sequence (P49760 whole entry, looked up): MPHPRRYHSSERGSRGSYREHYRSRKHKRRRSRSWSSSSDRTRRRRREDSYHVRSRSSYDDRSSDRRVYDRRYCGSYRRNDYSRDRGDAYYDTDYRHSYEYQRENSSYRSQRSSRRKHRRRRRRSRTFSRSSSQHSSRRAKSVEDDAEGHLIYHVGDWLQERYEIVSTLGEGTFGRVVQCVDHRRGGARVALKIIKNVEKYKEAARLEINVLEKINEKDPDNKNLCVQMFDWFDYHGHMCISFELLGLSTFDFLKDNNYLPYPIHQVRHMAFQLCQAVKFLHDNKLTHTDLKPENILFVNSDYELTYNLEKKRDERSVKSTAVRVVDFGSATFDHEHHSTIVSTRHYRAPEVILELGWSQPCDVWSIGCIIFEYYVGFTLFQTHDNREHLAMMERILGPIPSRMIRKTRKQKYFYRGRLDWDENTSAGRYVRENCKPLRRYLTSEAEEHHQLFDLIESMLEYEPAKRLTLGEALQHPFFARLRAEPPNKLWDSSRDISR

HCT-116 [15] = test: Induction of cell cycle arrest in human HCT-116 cells assessed as G2/M phase at 0.1 uM incubated for 24 hrs by flow cytometry analysis (Rvb=17.9%); assay type: functional
[16] = target: Dual specificity protein kinase CLK1 (Homo sapiens) (UniProt P49759); test: Inhibition of CLK (unknown origin) in human HCT-116 cells assessed as induction in alternative splicing effect in MRPS10-GUCA1B level incubated for 6 hrs by RT-PCR analysis; assay type: cell-based; conditions: dose 0.2-5 µM; how it was run: as §1
[17] = target: Dual specificity protein kinase CLK1 (Homo sapiens) (UniProt P49759); test: Inhibition of CLK (unknown origin) in human MDA-MB-468 cells assessed as SRSF6 phosphorylation level incubated for 3 hrs by immunoblot analysis; assay type: cell-based
[18] = target: Casein kinase I isoform alpha (Homo sapiens) (UniProt P48729); test: Inhibition of CSNK1A1 (unknown origin) at 100 nM in the presence of ATP by Kinome scan method relative to control
Casein kinase I isoform alpha (Homo sapiens), sequence (P48729 2-337 limits assumed): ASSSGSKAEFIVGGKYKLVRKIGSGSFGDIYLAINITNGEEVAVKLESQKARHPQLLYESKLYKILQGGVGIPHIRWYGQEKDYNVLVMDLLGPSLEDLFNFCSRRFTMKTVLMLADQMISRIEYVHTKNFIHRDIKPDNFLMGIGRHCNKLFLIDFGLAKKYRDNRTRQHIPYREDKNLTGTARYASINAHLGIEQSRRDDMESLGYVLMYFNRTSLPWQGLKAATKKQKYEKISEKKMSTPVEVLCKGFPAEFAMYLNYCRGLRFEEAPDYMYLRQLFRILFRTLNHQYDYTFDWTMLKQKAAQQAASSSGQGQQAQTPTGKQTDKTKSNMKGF

HCT-116 [19] = test: Cytotoxicity against human HCT-116 cells assessed as inhibition of cell viability incubated for > 24 hrs; assay type: functional
HCT-116 [20] = test: Induction of cell cycle arrest in human HCT-116 cells assessed as S phase at 0.5 uM incubated for 6 hrs by flow cytometry analysis (Rvb=39.3%); assay type: functional
[21] = target: SRSF protein kinase 2 (Homo sapiens) (UniProt P78362); test: Inhibition of SRPK2 (unknown origin) at 123 nM in the presence of ATP by Kinome scan method relative to control; conditions: time > 6.0 hrs
HCT-116 [22] = test: Induction of cell cycle arrest in human HCT-116 cells assessed as sub G0/G1 phase at 1 uM incubated for 6 hrs by flow cytometry analysis (Rvb=1.6%); assay type: functional
HCT-116 [23] = test: Induction of cell cycle arrest in human HCT-116 cells assessed as sub G0/G1 phase at 1 uM incubated for 24 hrs by flow cytometry analysis (Rvb=2.5%); assay type: functional
[24] = target: Hepatocyte growth factor receptor (Homo sapiens) (UniProt P08581); test: Inhibition of MET (unknown origin) at 1000 nM in the presence of ATP by Kinome scan method relative to control
HCT-116 [25] = test: Induction of cell cycle arrest in human HCT-116 cells assessed as G2/M phase at 5 uM incubated for 24 hrs by flow cytometry analysis (Rvb=17.9%); assay type: functional
[26] = target: Mitogen-activated protein kinase 3 (Homo sapiens) (UniProt P27361); test: Inhibition of MAPK3 (unknown origin) at 100 nM in the presence of ATP by Kinome scan method relative to control
HCT-116 [27] = test: Induction of cell cycle arrest in human HCT-116 cells assessed as G2/M phase at 0.5 uM incubated for 24 hrs by flow cytometry analysis (Rvb=17.9%); assay type: functional
[28] = target: Aurora kinase A (Homo sapiens) (UniProt O14965); test: Inhibition of AURKA (unknown origin) at 1000 nM in the presence of ATP by Kinome scan method relative to control
Aurora kinase A (Homo sapiens), sequence (O14965 whole entry): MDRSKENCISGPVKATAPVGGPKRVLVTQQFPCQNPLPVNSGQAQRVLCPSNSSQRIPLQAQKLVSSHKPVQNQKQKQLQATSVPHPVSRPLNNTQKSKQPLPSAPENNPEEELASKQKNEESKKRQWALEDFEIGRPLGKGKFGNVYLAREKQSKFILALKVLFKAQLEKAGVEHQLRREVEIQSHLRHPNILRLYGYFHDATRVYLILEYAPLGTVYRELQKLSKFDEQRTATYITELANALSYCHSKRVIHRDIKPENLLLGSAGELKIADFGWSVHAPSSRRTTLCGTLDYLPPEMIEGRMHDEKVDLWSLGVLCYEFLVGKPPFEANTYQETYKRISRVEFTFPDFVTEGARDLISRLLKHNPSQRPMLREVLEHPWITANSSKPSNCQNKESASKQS

HCT-116 [29] = test: Induction of cell cycle arrest in human HCT-116 cells assessed as S phase at 10 uM incubated for 6 hrs by flow cytometry analysis (Rvb=39.3%); assay type: functional
[30] = target: Calcium/calmodulin-dependent protein kinase type 1 (Homo sapiens) (UniProt Q14012); test: Inhibition of CAMK1 (unknown origin) at 100 nM in the presence of ATP by Kinome scan method relative to control
Calcium/calmodulin-dependent protein kinase type 1 (Homo sapiens), sequence (Q14012 whole entry, looked up): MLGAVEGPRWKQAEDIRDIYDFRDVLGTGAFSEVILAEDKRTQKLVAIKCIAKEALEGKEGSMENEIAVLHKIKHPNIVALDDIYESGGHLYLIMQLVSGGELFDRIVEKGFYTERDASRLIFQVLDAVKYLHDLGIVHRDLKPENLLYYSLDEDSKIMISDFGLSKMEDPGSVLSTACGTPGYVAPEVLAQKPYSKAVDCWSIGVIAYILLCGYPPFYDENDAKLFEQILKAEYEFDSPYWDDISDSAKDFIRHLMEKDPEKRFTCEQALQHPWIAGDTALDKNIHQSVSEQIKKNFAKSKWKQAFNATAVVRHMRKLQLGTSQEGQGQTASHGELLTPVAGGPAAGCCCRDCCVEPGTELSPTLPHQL

[31] = target: Proto-oncogene tyrosine-protein kinase Src (Homo sapiens) (UniProt P12931); test: Inhibition of SRC (unknown origin) at 1000 nM in the presence of ATP by Kinome scan method relative to control
HCT-116 [32] = test: Induction of cell cycle arrest in human HCT-116 cells assessed as S phase at 0.5 uM incubated for 24 hrs by flow cytometry analysis (Rvb=46.4%); assay type: functional

## CN1CCN(C(=O)C(C)(C)c2ccc(C(=O)Nc3cn4cc(-c5ccncc5)ccc4n3)cc2)CC1 [T3-CLK]
[1]
  inhibition: 2%
[2]
  inhibition: -6%
[3]
  inhibition: 11%
[4]
  inhibition: 22%
[5]
  inhibition: 63%
[6]
  inhibition: 11%
[7]
  remaining at 24 h, 5.38 µM: 98.8%
[8]
  inhibition: -6%
[9]
  inhibition: -6%
[10]
  inhibition: Dose-Dependent Effect
[11]
  inhibition: -2%
HCT-116 [12]
  Activity: 34.8%
[13]
  inhibition: -8%
[14]
  inhibition: 100%
HCT-116 [15]
  Activity: 20.7%
[16]
  inhibition: Dose-Dependent Effect
[17]
  inhibition: Active
[18]
  inhibition: -4%
HCT-116 [19]
  GI: 0.133 µM
HCT-116 [20]
  Activity: 46.9%
[21]
  inhibition: 2%
HCT-116 [22]
  Activity: 1.5%
HCT-116 [23]
  Activity: 20.4%
[24]
  inhibition: -7%
HCT-116 [25]
  Activity: 41.2%
[26]
  inhibition: 6%
HCT-116 [27]
  Activity: 68.1%
[28]
  inhibition: 9%
HCT-116 [29]
  Activity: 45.3%
[30]
  inhibition: 7%
[31]
  inhibition: 47%
HCT-116 [32]
  Activity: 20.5%

Reference: ChEMBL document CHEMBL5696444 (Nat Commun, 2017)
